Compound activity deposited in PubChem by The Scripps Research Institute Molecular Screening Center.
TDP2 inh: blocks human TDP2 phosphodiesterase activity. actives 0.34% (n = 370,000). AID 720702. inhibition, % at 12.8 µM. recombinant TDP2, T5PNP hydrolysis, p-nitrophenol absorbance 415 nm;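 active = inhibition above the mean of all tested compounds plus 3 SD, set per campaign, cut at about 25% in these data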;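 also: 0% = DMSO with enzyme and 100% = buffer with substrate but no TDP2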
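Incubation: 2 h at 37 °C; Test system: recombinant human TDP2; Quantity: enzyme 120 nM; Read-out basis: percent inhibition; Medium: 50 mM Tris-HCl pH 7.5 with Mg2+, KCl, DTT, BSA; Repeats: single replicate; Compound: 12.8 µM single point, 1% DMSO; Signal: epi absorbance; Reagent: 5 mM T5PNP chromogenic substrate; Benchmarks: no-enzyme high, DMSO-plus-enzyme low.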
SIAE primary: inhibitors of human sialic acid acetylesterase SIAE. inhibition, % at 9.66 µM. actives 0.69% (n = 370,000). Q9HAT2. SIAE FP-Rh probe binding, fluorescence polarization;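 active = inhibition above a cutoff: mean of compounds within the control limits plus 3 SD of those, cut at about 17% in these data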;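 also: 0% = plate median of compound wells and 100% = probe without SIAE protein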
Target sequence (Q9HAT2 whole entry, looked up): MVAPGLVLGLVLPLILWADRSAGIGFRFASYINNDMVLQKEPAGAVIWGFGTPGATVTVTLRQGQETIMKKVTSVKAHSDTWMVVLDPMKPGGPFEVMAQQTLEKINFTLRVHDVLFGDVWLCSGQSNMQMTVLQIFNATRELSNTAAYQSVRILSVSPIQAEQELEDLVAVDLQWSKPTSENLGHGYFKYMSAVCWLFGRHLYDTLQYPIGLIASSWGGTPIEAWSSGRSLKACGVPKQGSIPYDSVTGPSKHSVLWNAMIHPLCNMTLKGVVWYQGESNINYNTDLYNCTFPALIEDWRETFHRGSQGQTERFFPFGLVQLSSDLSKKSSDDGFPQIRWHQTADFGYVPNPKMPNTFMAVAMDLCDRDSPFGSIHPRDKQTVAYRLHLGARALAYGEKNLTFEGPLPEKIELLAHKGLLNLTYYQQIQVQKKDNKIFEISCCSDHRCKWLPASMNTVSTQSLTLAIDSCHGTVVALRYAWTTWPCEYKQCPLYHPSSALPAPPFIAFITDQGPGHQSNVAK
TCR-CD3 inh: inhibitors of human TCR-CD3 interaction; TAMRA-labeled TCR probe fluorescence, biochemical; inhibition, % at 9.4 µM; actives 0.37% (n = 360,000); in the data active = inhibition above about 19%;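 also: recombinant mutant TCR 2C K166C tagged with TAMRA read by polarization; 0% = receptor in buffer alone and 100% = receptor with positive control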
LEDGF integ inh: blocks HIV-1 LEDGF/p75-dependent DNA integration. TR-FRET IN-LEDGF/p75 DNA integration, Eu/Cy5. inhibition, % at 3.7 µM. actives 0.64% (n = 370,000);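 active = inhibition above the screen-wide mean plus 3 SD, cut at about 13% in these data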;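 also: signal is the Cy5 over europium emission ratio at 671 and 618 nm; 0% = plate median of compound wells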
HTRA1 inhibitor: HTRA1 (human) protease inhibition. actives 0.5% (n = 340,000). inhibition, % at 5.96 µM. recombinant HTRA1, FP-rhodamine activity-based probe, fluorescence polarization; in the data active = inhibition above about 36%;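 also: 0% = enzyme with DMSO and 100% = wells lacking enzyme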
mABHD4 FP: inhibitors of mouse ABHD4. Q8VD66. AID 720543. actives 0.54% (n = 370,000). purified mABHD4, FP-Rh probe fluorescence polarization. inhibition, % at 8.92 µM;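 active = inhibition exceeding the mean over every tested compound plus 3 SD, cut at about 30% in these data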;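 also: 0% = plate median of compound wells and 100% = S159A mutant with DMSO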
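Assay system: mouse ABHD4 enzyme, wild type / Also added: fluorescent activity-based probe FP-Rh / Doses: single nominal dose of 8.92 µM, 0.89% DMSO final / Timing: 45 min compound pre-incubation plus 60 min probe step, 25 °C / Signal: FP readout, ex 525 nm / em 598 nm / Control set: S159A mutant/DMSO as 100%, compound-well median as 0%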
SIAE confirm: confirmation of human SIAE inhibitors | shares compounds with SIAE primary | SIAE FP-Rh activity-based probe, fluorescence polarization | inhibition, % at 9.66 µM | actives 13% (n = 2,300);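 active = mean inhibition of the replicates above the hit cutoff set in the primary screen, cut at about 17% in these data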;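 also: 0% = SIAE with DMSO and probe and 100% = probe without SIAE; inhibitors lower polarization as more probe stays unbound to SIAE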
The depositor's hits bear a star. Rows were chosen to be rich in hits. Some 2.2% of all compounds tested hit in one or more screens of this group.

`O=C(c1ccc(S(=O)(=O)NCC2CCCO2)cc1)N1CCc2ccccc21` (configuration not stated) gave TDP2 inh -2, SIAE primary 22*, TCR-CD3 inh -1, LEDGF integ inh 0, HTRA1 inhibitor -2, mABHD4 FP -6 and SIAE confirm 3.
Cc1[nH]c2ccc(F)cc2c1CCN1C(=O)OC(C)(C)C1(C)O (configuration not stated) was read as TDP2 inh 0, SIAE primary 26*, TCR-CD3 inh -7, LEDGF integ inh -2, HTRA1 inhibitor 9, mABHD4 FP -3 and SIAE confirm 3.
Screening COCCn1c(C)cc(C2=NNC(=NC3CC3)SC2)c1C returned TDP2 inh 10, SIAE primary 25*, TCR-CD3 inh -4, LEDGF integ inh 0, HTRA1 inhibitor 10, mABHD4 FP 4 and SIAE confirm 2.
COc1ccc2[nH]c(=O)cc(C(=O)O)c2c1 was read as TDP2 inh 11, SIAE primary 7, TCR-CD3 inh 4, LEDGF integ inh 6, HTRA1 inhibitor 3 and mABHD4 FP 7.
C[C@H]1[C@@H](OC(=O)Nc2ccc(Cl)cc2)CC[C@@]23CCCN2C(=O)CCC[C@@H]13 was read as TDP2 inh -10, SIAE primary 4, LEDGF integ inh -2 and mABHD4 FP -4.
Screening COCCNc1nc(NCc2ccccc2OC)c2sccc2n1 returned TDP2 inh -8, SIAE primary -2, TCR-CD3 inh 0, LEDGF integ inh 0 and mABHD4 FP -1.
Screening Nc1ccn([C@@H]2O[C@H](C(=O)N[C@H](Cc3ccccc3)C(=O)N3CCN(CCO)CC3)[C@@H](O)[C@H]2O)c(=O)n1 returned TDP2 inh -6, SIAE primary 5, TCR-CD3 inh 0, LEDGF integ inh 0 and mABHD4 FP 4.
Screening CCOC(=O)C1=C(C)OC(N)=C(C#N)C1c1cc(SCC)oc1C (configuration not stated) returned TDP2 inh 0, SIAE primary 19*, TCR-CD3 inh 8, LEDGF integ inh 3, HTRA1 inhibitor 1, mABHD4 FP 1 and SIAE confirm -8.
S=C(Nc1ccc2nsnc2c1)NC1CCCCC1 was read as TDP2 inh 7, SIAE primary 19*, TCR-CD3 inh -1, LEDGF integ inh -4, HTRA1 inhibitor 1, mABHD4 FP -5 and SIAE confirm 2.
`O=C(CCC(=O)Nc1ccc(F)cc1)N/N=C/c1ccc(O)cc1O` gave TDP2 inh -2, SIAE primary -2, TCR-CD3 inh -3, LEDGF integ inh -8, HTRA1 inhibitor -5 and mABHD4 FP 0.
Screening Cc1sc2ncnc(N/N=C/c3ccc(O)cc3)c2c1C returned TDP2 inh 3, SIAE primary -2, TCR-CD3 inh 1, LEDGF integ inh -3, HTRA1 inhibitor 20 and mABHD4 FP 18.
Cc1ccc(CNC(=O)[C@H]2O[C@@H](n3ccc(N)nc3=O)[C@H](O)[C@@H]2O)o1 was read as TDP2 inh -1, SIAE primary 25*, TCR-CD3 inh 3, LEDGF integ inh -13, mABHD4 FP 6 and SIAE confirm 19*.
Screening C/C(=N/NC(=O)c1cc2ccccc2cc1O)c1ccco1 returned TDP2 inh -4, SIAE primary 23*, TCR-CD3 inh 3, LEDGF integ inh 1, HTRA1 inhibitor 19, mABHD4 FP 25 and SIAE confirm 0.
Screening CCOC(=O)CC(=O)CSc1nc2c(sc(=S)n2-c2ccc(OCC)cc2)c(=O)[nH]1 returned TDP2 inh 12, SIAE primary 20*, TCR-CD3 inh -3, LEDGF integ inh 2, HTRA1 inhibitor -10, mABHD4 FP 0 and SIAE confirm -2.
COc1ccc(Cl)cc1NS(=O)(=O)c1cn(C)nc1C was read as TDP2 inh 15, SIAE primary 8, TCR-CD3 inh 4, LEDGF integ inh 3, HTRA1 inhibitor 0 and mABHD4 FP 7.
Screening Clc1ccc([C@H]2OC[C@@]3(CNCc4ccccn4)CS[C@H](c4ccc(Cl)cc4)N23)cc1 returned TDP2 inh -4, SIAE primary 1, LEDGF integ inh 10 and mABHD4 FP 0.
For CCc1c(-c2ccccc2)ncn1CCc1ccccc1OC the results were TDP2 inh 8, SIAE primary -4, TCR-CD3 inh 2, LEDGF integ inh -2 and mABHD4 FP 7.
For CC(C)(C)C(=O)NC1CCCCN(Cc2cccc(Cl)c2)C1=O (configuration not stated) the results were TDP2 inh -4, SIAE primary -2, LEDGF integ inh -3 and mABHD4 FP 6.
Screening COc1ccc(S(=O)(=O)n2nc(OC(=O)C3CCCCC3)cc2N)cc1 returned TDP2 inh 2, SIAE primary 43*, TCR-CD3 inh -2, LEDGF integ inh 4, HTRA1 inhibitor -8, mABHD4 FP -3 and SIAE confirm 50*.
For CCN(Cc1ccccc1)C(=O)C1CCN(CC2CC=CCC2)CC1 (configuration not stated) the results were TDP2 inh 7, SIAE primary 22*, TCR-CD3 inh -6, LEDGF integ inh 3, HTRA1 inhibitor 9, mABHD4 FP 4 and SIAE confirm 1.
O=S(=O)(CS(=O)(=O)c1ccccc1Br)c1ccccc1Br was read as TDP2 inh 4, SIAE primary -3, TCR-CD3 inh 0, LEDGF integ inh -3 and mABHD4 FP 1.
For CCCc1cc(=O)oc2cc(C)cc(OCC(=O)NCc3cccnc3)c12 the results were TDP2 inh -4, SIAE primary 18*, TCR-CD3 inh 2, LEDGF integ inh 3, HTRA1 inhibitor -6, mABHD4 FP 0 and SIAE confirm 1.
For COc1ccc(-n2c(Cc3cccn3C)nnc2SCC(=O)N2CCCC2)cc1 the results were TDP2 inh -5, SIAE primary 18*, TCR-CD3 inh -12, LEDGF integ inh 0, HTRA1 inhibitor -10, mABHD4 FP 0 and SIAE confirm 1.
O=C(Nc1ccc(F)cc1)Nc1cc(S(=O)(=O)N2CCOCC2)ccc1N1CCCC1 was read as TDP2 inh 9, SIAE primary 20*, TCR-CD3 inh 0, LEDGF integ inh -3, HTRA1 inhibitor -1, mABHD4 FP 2 and SIAE confirm 17*.
`CCN1CCN(CCC(=O)Nc2cc(OC)ccc2OC)CC1` gave TDP2 inh -5, SIAE primary 20*, TCR-CD3 inh -2, LEDGF integ inh 0, HTRA1 inhibitor 0, mABHD4 FP 4 and SIAE confirm 6.
